Experimental data reported in ChEMBL document CHEMBL1156753, “Structural studies of pterin-based inhibitors of dihydropteroate synthase” (J Med Chem, 2010).

How the values were obtained:
Dihydropteroate synthase [1] = target: T1, Dihydropteroate synthase (Bacillus anthracis, UniProt Q81VW8); assay: Inhibition of Bacillus anthracis DHPS expressed in Escherichia coli BL21 (DE3) after 30 mins
T1 sequence (Q81VW8 whole entry): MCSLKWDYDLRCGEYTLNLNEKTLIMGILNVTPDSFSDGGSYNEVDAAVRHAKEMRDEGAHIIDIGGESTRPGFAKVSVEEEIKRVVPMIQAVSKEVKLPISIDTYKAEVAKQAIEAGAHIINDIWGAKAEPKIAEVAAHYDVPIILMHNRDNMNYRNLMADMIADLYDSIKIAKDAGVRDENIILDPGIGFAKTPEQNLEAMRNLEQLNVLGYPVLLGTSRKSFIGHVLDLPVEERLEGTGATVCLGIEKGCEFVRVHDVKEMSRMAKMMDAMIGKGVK
Summary of the method: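 Radiometric assay at 37 °C for 30 min: 5 μM 14C pABA, 10 μM enzymatically prepared dihydropterin diphosphate, 10 mM MgCl2, 2% DMSO, 50 mM HEPES pH 7.6, 5 ng DHPS, over a range of inhibitor concentrations. The reaction was stopped with acetic acid on ice. 14C dihydropteroate was separated from pABA by PEI-cellulose TLC and quantified by phosphorimaging. IC50 was obtained by curve fitting.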

[2] = target: T2, Dihydropteroate synthase (Bacillus anthracis) (UniProt Q81VW8); assay: Inhibition of Bacillus anthracis DHPS expressed in Escherichia coli BL21 (DE3) at 500 uM after 30 mins
T2 sequence (whole entry): T1 sequence (Q81VW8 whole entry)
Summary of the method: (§1)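 Reaction held 5 μM 14C pABA, 10 μM enzymatically prepared dihydropterin diphosphate, 10 mM MgCl2, 2% DMSO, 50 mM HEPES pH 7.6, 10 ng DHPS. Product was separated by PEI-cellulose TLC and quantified by phosphorimaging as percent inhibition.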

Dihydropteroate synthase [3] = target: T1, Dihydropteroate synthase; assay: Binding affinity to Bacillus anthracis DHPS expressed in Escherichia coli BL21 (DE3) after 30 mins by isothermal titration calorimetry
Summary of the method: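 ITC at 25 °C in 40 mM HEPES, 4 mM MgCl2, pH 7.6; 5% DMSO added to the buffer for the inhibitor titration. Protein was dialyzed against 50 mM HEPES, 5 mM MgCl2, pH 7.6. Nineteen injections of 500 μM ligand went into 20 μM DHPS. Kd was fitted to a one-site binding model.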

[4] = target: T2, Dihydropteroate synthase (Bacillus anthracis); assay: Inhibition of Bacillus anthracis DHPS expressed in Escherichia coli BL21 (DE3) at 250 uM after 30 mins; summary of the method: as §1

Structure (SMILES) | IC50 (Dihydropteroate synthase [1]) [µM] | inhibition [2] [%] | Kd (Dihydropteroate synthase [3]) [µM] | inhibition [4] [%]
CN1CC(CC(C)(C)O)=Nc2c1nc(N)[nH]c2=O | 215 | 54 | – | –
Nc1nc(NCCCOc2ccc(C(=O)O)cc2)c(N=O)c(=O)[nH]1 | – | 79 | – | –
Cn1c(=O)c2nc(C(=O)O)c(=O)[nH]c2n(C)c1=O | – | 33 | – | –
Nc1ccc(C(=O)O)cc1 [AMINOBENZOIC ACID] | – | – | 5.62 | –
CNc1nc(N)[nH]c(=O)c1[N+](=O)[O-] | – | 53 | – | –
Cn1c(=O)c2nc(C=O)c(=O)[nH]c2n(C)c1=O | – | 44 | – | –
Cc1cc(/C=C2/C(=O)N=C(O)N=C2O)c(C)n1C | – | 35 | – | –
NC(=O)c1nc[nH]c1C(N)=O | – | 32 | – | –
Nc1nc2ncc(CCNc3ccc(C(=O)O)cc3)nc2c(=O)[nH]1 | 87.1 | 76 | – | –
Nc1nc2c(c(=O)[nH]1)N=C(CCNc1ccc(C(=O)O)cc1)CN2 | 25.9 | 100 | – | –
Nc1nc2nc3c(nc2c(=O)[nH]1)CCCC3 | – | 31 | – | –
Nc1nc2[nH]c(S)nc2c(=O)[nH]1 | – | – | – | 0
CC(C(=O)O)c1nn(C)c2nc(N)[nH]c(=O)c2c1=O (centres undefined) | 19.8 | 97 | – | –
CN1CC(C(=O)O)=Nc2c1nc(N)[nH]c2=O | 32.4 | – | 5.26 | 93
CC1CNc2nc(N)[nH]c(=O)c2N1 (centres undefined) | – | 67 | – | –
Nc1nc(N)c(N=O)c(=O)[nH]1 | 8 | – | – | 81
Nc1nnc(N)c2[nH]cnc12 | > 500 | 32 | – | –
Nc1nc(N)c([N+](=O)[O-])c(=O)[nH]1 | 109 | – | – | 80
Nc1nc2ncc(C(=O)O)nc2c(=O)[nH]1 | – | 37 | – | –
CN1CC=Nc2c1nc(N)[nH]c2=O | 86.7 | 76 | – | –
Nc1nc2[nH]c(=O)c(C(=O)O)nc2c(=O)[nH]1 | 269 | 70 | – | –
Nc1ccc2nc(CCc3nc4ccc(N)cc4[nH]3)[nH]c2c1 | – | 62 | – | –
Nc1ncc(Oc2ccccc2)c(=O)[nH]1 | – | 37 | – | –
